Our source for the IC50 values is ChEMBL document CHEMBL1131193, “Selective tight binding inhibitors of trypanosomal glyceraldehyde-3-phosphate dehydrogenase via structure-based drug design” (J Med Chem, 1998).

Where only a bound is given, the exact number is not on record here.

The nature of test [1]: Inhibitory activity was measured for Glyceraldehyde-3-phosphate dehydrogenase (GAPDH) in Leishmania. mexicana.
Test [2] is described as follows: Inhibitory activity measured for Glyceraldehyde-3-phosphate dehydrogenase (GAPDH) in Leishmania. mexicana. The method in brief: (§1)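 Recombinant glycosomal GAPDH of L. mexicana, T. cruzi or T. brucei; human enzyme from erythrocytes. NADH formation followed at 340 nm, 21 °C, in 0.1 M triethanolamine-HCl pH 7.6 with DTT, NaN3, MgSO4, EDTA, 10 mM K2HPO4, 0.8 mM glyceraldehyde-3-phosphate, 0.19 mM NAD+, 5% DMSO. Reaction started with enzyme. IC50 from 0–1 min initial rates at ≥5 inhibitor levels versus DMSO control.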

The subject of test [3] is GAPDH (Leishmania mexicana). The test can be described thus: Inhibitory activity was measured for Glyceraldehyde-3-phosphate dehydrogenase (up to 10 mM.
A short description of test [4]: Inhibitory activity was measured for Glyceraldehyde-3-phosphate dehydrogenase in Trypanosoma brucei. The essentials:
as §1

For test [5], the target named is Glyceraldehyde-3-phosphate dehydrogenase (Homo sapiens, UniProt P04406). Description: Inhibitory activity was measured for Glyceraldehyde-3-phosphate dehydrogenase in human(erythrocytes). The format is cell-based. The method in brief:
as §1

Test [6] is described as follows: Inhibitory activity was measured for Glyceraldehyde-3-phosphate dehydrogenase in Trypanosoma cruzi. The method in brief: as §1
The subject of test [7] is GAPDH (Leishmania mexicana). The test can be described thus: Inhibitory activity was measured for Glyceraldehyde-3-phosphate dehydrogenase (up to 10 mM. This is another data set of the same source.

Chain of Glyceraldehyde-3-phosphate dehydrogenase (P04406 whole entry): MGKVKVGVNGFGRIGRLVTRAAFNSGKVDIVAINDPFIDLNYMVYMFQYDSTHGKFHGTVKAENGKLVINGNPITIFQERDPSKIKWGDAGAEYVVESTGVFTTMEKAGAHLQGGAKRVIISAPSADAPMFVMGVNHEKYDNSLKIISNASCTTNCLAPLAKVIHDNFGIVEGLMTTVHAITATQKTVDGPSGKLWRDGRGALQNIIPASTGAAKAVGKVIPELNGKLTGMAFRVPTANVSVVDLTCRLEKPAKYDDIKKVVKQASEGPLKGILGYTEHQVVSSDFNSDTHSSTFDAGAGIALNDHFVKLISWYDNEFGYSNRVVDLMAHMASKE

In the case of `CC(C)CCNc1ncnc2c1ncn2[C@@H]1O[C@H](CO)[C@@H](O)[C@H]1O`, half-maximal inhibition in test [1] (IC50) required 3700 µM.

As for `OC[C@H]1O[C@@H](n2cnc3c(NCc4cccc5ccccc45)ncnc32)[C@H](O)[C@@H]1O`, the IC50 (as a rule, the concentration needed to halve the response being measured) in test [2] is 150 µM. Compound `OC[C@H]1O[C@@H](n2cnc3c(NC4CCCCCC4)ncnc32)[C@H](O)[C@@H]1O` gave an IC50 in test [2] of 1800 µM. In test [2], `Nc1ccc(CNc2ncnc3c2ncn3[C@@H]2O[C@H](CO)[C@@H](O)[C@H]2O)cc1` came in with an IC50 of 3100 µM. Regarding `CC(C)Nc1ncnc2c1ncn2[C@@H]1O[C@H](CO)[C@@H](O)[C@H]1O`, in test [3], the IC50 result is recorded as “Not Active”. In test [2], `COc1cccc(C(=O)N[C@@H]2[C@H](O)[C@@H](CO)O[C@H]2n2cnc3c(N)ncnc32)c1` yielded an IC50 of 800 µM.

In turn, `Nc1ncnc2c1ncn2[C@@H]1O[C@H](CO)[C@@H](O)[C@H]1NC(=O)c1cc(O)c(O)c(O)c1` returned an IC50 in test [2] of 250 µM. Still for that read-out and setting: under `Nc1ncnc2c1ncn2[C@@H]1O[C@H](CO)[C@@H](O)[C@H]1NC(=O)c1cccc(O)c1` stands 850 µM. Regarding `COc1cccc(C(=O)N[C@@H]2[C@H](O)[C@@H](CO)O[C@H]2n2cnc3c(N)ncnc32)c1O`, the IC50 in test [2] was 600 µM.

`COc1cc(C(=O)N[C@@H]2[C@H](O)[C@@H](CO)O[C@H]2n2cnc3c(N)ncnc32)ccc1O`: the IC50 in test [2] is 500 µM. In the case of `COc1cccc(C(=O)N[C@@H]2[C@H](O)[C@@H](CO)O[C@H]2n2cnc3c(NCc4ccccc4C)ncnc32)c1`, the IC50 was 30 µM in test [4], greater than 270 µM in test [5], 30 µM in test [6] and 4 µM in test [2]. With `COc1cccc(C(=O)N[C@@H]2[C@H](O)[C@@H](CO)O[C@H]2n2cnc3c(NCc4ccccc4)ncnc32)c1`, the IC50 in test [4] was 220 µM; in test [5], greater than 530 µM; in test [6] it was 159 µM; in test [2] it was 16 µM. On to `COc1cccc(C(=O)N[C@@H]2[C@H](O)[C@@H](CO)O[C@H]2n2cnc3c(NCc4cccc(C)c4C)ncnc32)c1`, for which, in test [2], the IC50 is 5.5 µM. The same measure, in the same setting: with `COc1cccc(C(=O)N[C@@H]2[C@H](O)[C@@H](CO)O[C@H]2n2cnc3c(NCc4cc(C)ccc4C)ncnc32)c1` the figure was 25 µM; with `Nc1ncnc2c1ncn2[C@@H]1O[C@H](CO)[C@@H](O)[C@H]1NC(=O)c1cc(O)cc(O)c1`, 650 µM; with `COc1cccc(C(=O)N[C@@H]2[C@H](O)[C@@H](CO)O[C@H]2n2cnc3c(NCc4ccccc4OC)ncnc32)c1`, 25 µM. On the same count and under the same terms, with `COc1cccc(C(=O)N[C@@H]2[C@H](O)[C@@H](CO)O[C@H]2n2cnc3c(NC(=O)C(C)C)ncnc32)c1` the figure was 1200 µM; with `OC[C@H]1O[C@@H](n2cnc3c(NC4CCCc5ccccc54)ncnc32)[C@H](O)[C@@H]1O` (some centres not stated), 360 µM; with `Cc1cccc(CNc2ncnc3c2ncn3[C@@H]2O[C@H](CO)[C@@H](O)[C@H]2O)c1`, 700 µM. As for `CCCCCNc1ncnc2c1ncn2[C@@H]1O[C@H](CO)[C@@H](O)[C@H]1O`, the IC50 entry in test [7] is recorded as “Not Active”. Still for that read-out and setting: under `CC(C)(C)Nc1ncnc2c1ncn2C1O[C@H](CO)[C@@H](O)[C@H]1O` (some centres not stated) stands “Not Active”; under `CCCC(C)Nc1ncnc2c1ncn2C1O[C@H](CO)[C@@H](O)[C@H]1O` (some centres not stated), “Not Active”. `OC[C@H]1OC(n2cnc3c(NC(c4ccccc4)c4ccccc4)ncnc32)[C@H](O)[C@@H]1O` (some centres not stated) yielded an IC50 in test [2] of 240 µM. In test [2], `CC(CO)CCNc1ncnc2c1ncn2C1O[C@H](CO)[C@@H](O)[C@H]1O` (some centres not stated) came in with an IC50 of 3400 µM. The same measure, in the same setting: with `CCC(C)CNc1ncnc2c1ncn2C1O[C@H](CO)[C@@H](O)[C@H]1O` (some centres not stated) the figure was greater than 5400 µM; with `OCc1ccccc1Sc1ccccc1CNc1ncnc2c1ncn2C1O[C@H](CO)[C@@H](O)[C@H]1O` (some centres not stated), 340 µM. In test [2], `Nc1ncnc2c1ncn2[C@@H]1O[C@H](CO)[C@@H](O)[C@H]1O` [ADENOSINE] displayed an IC50 of 50000 µM.

`Cc1ccccc1CNc1ncnc2c1ncn2[C@@H]1O[C@H](CO)[C@@H](O)[C@H]1O` [METRIFUDIL] had an IC50 in test [2] of 700 µM. For `OC[C@H]1O[C@@H](n2cnc3c(NCc4ccccc4)ncnc32)[C@H](O)[C@@H]1O` [N6-BENZYLADENOSINE], 4200 µM corresponded to half-maximal inhibition in test [2] (IC50). Same read-out and setting: with `OC[C@H]1O[C@@H](n2cnc3c(NC4CCCC4)ncnc32)[C@H](O)[C@@H]1O` [N6-CYCLOPENTYLADENOSINE] the figure was greater than 5000 µM; with `CC(C)=CCNc1ncnc2c1ncn2[C@@H]1O[C@H](CO)[C@@H](O)[C@H]1O` [RIBOPRINE], greater than 5000 µM.
